OX1R antag-1 – OX1R (HCRTR1) antagonists, primary screen, fluorescence, CHO/OX1R cells, Fluo-8 calcium, orexin A | inhibition, % at 5 µM | Fluo-8 calcium fluorescence | Orexin/Hypocretin receptor type 1 (Homo sapiens), O43613 | AID 434989, 2010 | hit rate 0.43% among 330,000;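 active means inhibition above its plate's threshold, mean inhibition of all tested compounds on the plate plus 3 SD, cut at about 37% in these data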
GPR7 antagonist – GPR7 receptor antagonists, primary screen, cell-based, fluorescence, single concentration. Neuropeptides B/W receptor type 1 (Homo sapiens), P48145. GPR7-expressing cells, fluorescence antagonist assay. inhibition, % at 4.4 µM. hit rate 1.1% among 290,000; in the data active means inhibition above about 16%, passing the limit was not always enough;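 further: cells stimulated with the agonist NPW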
Target sequence (P48145 whole entry, looked up): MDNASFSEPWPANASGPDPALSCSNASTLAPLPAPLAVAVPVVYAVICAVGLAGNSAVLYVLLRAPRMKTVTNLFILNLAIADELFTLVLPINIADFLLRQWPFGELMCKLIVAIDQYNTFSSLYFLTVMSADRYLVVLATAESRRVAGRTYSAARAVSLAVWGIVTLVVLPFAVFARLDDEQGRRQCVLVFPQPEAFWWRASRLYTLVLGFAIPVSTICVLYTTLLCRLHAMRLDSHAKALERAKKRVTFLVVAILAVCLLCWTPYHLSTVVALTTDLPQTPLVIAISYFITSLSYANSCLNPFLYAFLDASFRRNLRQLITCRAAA
TAAR1 antag – human TAAR1 antagonists, primary screen, Fluo-8 calcium fluorescence, CHO RD-HGA16 cells | Trace amine-associated receptor 1 (Homo sapiens), Q96RJ0 | antagonist | inhibition, % at 3 µM | hit rate 1.5% among 360,000;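 active means inhibition above a per-plate cutoff, the mean inhibition of test compounds on that plate plus 3 SD, cut at about 49% in these data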
Target sequence (Q96RJ0 whole entry, looked up): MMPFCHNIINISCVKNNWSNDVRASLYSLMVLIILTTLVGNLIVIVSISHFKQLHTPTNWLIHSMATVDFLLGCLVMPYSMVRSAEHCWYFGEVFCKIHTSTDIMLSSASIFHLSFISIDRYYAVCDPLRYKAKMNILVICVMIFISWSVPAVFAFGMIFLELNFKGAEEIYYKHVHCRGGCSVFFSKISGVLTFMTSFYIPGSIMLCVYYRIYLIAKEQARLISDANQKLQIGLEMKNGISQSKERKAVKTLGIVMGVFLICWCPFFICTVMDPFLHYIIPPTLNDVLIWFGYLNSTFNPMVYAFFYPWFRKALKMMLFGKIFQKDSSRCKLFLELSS
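Assay system: RD-HGA16 CHO cells with stable hTAAR1 and Gα16 / Reagent: EC80 β-phenethylamine stimulus / Doses: 3 µM, single point / Timing: dye loading 75 min at 37 °C, then 30 min room temperature / Measured by: Fluo-8 intracellular calcium dye fluorescence, real-time kinetic reads / Controls: vehicle wells and EC80 agonist wells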
OX1R antag-2 – antagonists of human orexin 1 receptor (OX1R); OX1R-expressing cells, FRET antagonist read-out; Orexin/Hypocretin receptor type 1 (Homo sapiens), O43613; hit rate 1.8% among 330,000; inhibition, % at 6.6 µM; AID 485270, 2010; in the data active means inhibition mostly above about 38%, no sharp cut-off; inactive means mostly below about 40%
TAAR1 agonist – human TAAR1 agonists, primary screen, Fluo-8 calcium fluorescence, CHO RD-HGA16 cells. Trace amine-associated receptor 1 (Homo sapiens), Q96RJ0. vehicle wells 0%, saturating PEA agonist 100%. activation, % at 3 µM. hit rate 0.99% among 360,000. AID 624467, 2012;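 active means activation above the mean activation of all test compounds in the run plus 3 SD, cut at about 38% in these data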
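test system = CHO RD-HGA16 cells carrying human TAAR1 plus Gα16 | schedule = 17-24 h seeding, 75 min 37 °C dye, 30 min RT | compound dosing = 3 µM single concentration | control set = DMSO and PEA EC100 | replicates = n 1 | signal = Fluo-8 fluorescence, 5 s baseline then 140 s kinetic read | measure = percent activation vs PEA EC100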
CHO parental Ca – ATP-evoked calcium signal inhibitors, parental CHO, primary screen, counter-screen for OX1R antagonist project, cell-based, fluorescence, Fluo-8 calcium dye; parental CHO-K1, ATP-induced calcium, Fluo-8 fluorescence; inhibition, % at 5.6 µM; hit rate 0.63% among 330,000; AID 463079, 2010;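 active means inhibition above that plate's mean sample inhibition plus 3 SD, cut at about 26% in these data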
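material = parental CHO cells | also added = ATP as calcium-mobilizing challenge | dosing = single point at 5.6 µM | detection = intracellular calcium via Fluo-8 no-wash fluorescent dye | read-out = % inhibition | benchmarks = low control ATP plus DMSO, high control DMSO only | repeats = one well per compound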
GPR7 antag cf – GPR7 receptor antagonists, confirmation, cell-based, fluorescence, single concentration; shares compounds with GPR7 antagonist; GPR7-expressing cells, calcium fluorescence antagonist mode; inhibition, % at 4.4 µM; hit rate 52% among 2,400; in the data active means inhibition above about 24%;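 further: stimulated with the GPR7 agonist NPW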
MCHR1 antagonist – MCHR1 antagonists in cells, counter-screen for GPR7 antagonist project, cell-based, fluorescence, human | shares compounds with GPR7 antagonist | MCHR1-expressing cells, fluorescence antagonist assay | inhibition, % at 4.4 µM | hit rate 62% among 2,400 | AID 2148, 2009; in the data active means inhibition above about 22%
Numbers stand for hits; 0 = inactive; - = not tested or not shown. Sampled rows, rich in hits. Any-hit rate of the full collection: about 4.5%.

SMILES | OX1R antag-1 | GPR7 antagonist | TAAR1 antag | OX1R antag-2 | TAAR1 agonist | CHO parental Ca | GPR7 antag cf | MCHR1 antagonist
CCn1cc(CN2CCC(n3nccc3NC(=O)C3CCCC3)CC2)cn1 | 0 | 0 | 0 | 0 | 0 | 0 | - | -
COc1ccc(CC2(CO)COc3ccccc3C2=O)cc1 (stereo unspecified) | 0 | - | 0 | 0 | 0 | 0 | - | -
O=C(NCc1cccnc1)c1ccc(COc2cccc3ccccc23)o1 | 0 | 32 | 0 | 0 | 0 | 0 | 44 | 43
Fc1ccccc1NC(=S)NCc1ccc2c(c1)OCO2 | 0 | 31 | 0 | 0 | 0 | 0 | 0 | 0
Cc1cccc(C(c2c(C)nn(-c3ccccc3)c2N)c2c(C)nn(-c3ccccc3)c2N)c1 | 0 | 21.1 | 0 | 0 | 0 | 0 | 0 | 0
CC1CC(C)CN(CCCNC(=O)C2CCCN(c3ncnc4c3nc3n4CCCCC3)C2)C1 (stereo unspecified) | 0 | 28.5 | 0 | 0 | 0 | 0 | 0 | 0
Cc1cccc2cc(CN(CCCN(C)C)C(=S)NCCc3ccccc3)c(=O)[nH]c12 | 0 | 31 | 0 | 0 | 0 | 0 | 49 | 30
COc1ccc(C=O)cc1CSc1nnc(COc2cccc3cccnc23)o1 | 0 | 24 | 0 | 0 | 0 | 0 | 0 | 27
O=c1c2ccccc2oc2cc(C#Cc3ccccn3)ccc12 | 0 | - | 0 | 0 | 0 | 0 | - | -
CCOc1ccc(N2CC(C(=O)NNC(=O)c3ccc(Br)cc3)CC2=O)cc1 (stereo unspecified) | 0 | - | 0 | 0 | 0 | 0 | - | -
COc1ccccc1CNC(=O)COC(=O)c1n[nH]c2ccccc12 | 0 | 0 | 0 | 0 | 0 | 0 | - | -
CN(CC(=O)Nc1ccccc1Br)C(=O)CCc1ccccc1 | 0 | 23 | 0 | 0 | 0 | 0 | 0 | 0
Cc1cccc(N2CCN(C(=O)C3CCN(c4ncnc5c4nc4n5CCCCC4)CC3)CC2)c1C | 0 | 27 | 0 | 0 | 0 | 0 | 25 | 61
COc1ccc(OCC(=O)Nc2cc3c(cc2C(=O)O)OCCCO3)cc1 | 0 | 0 | 0 | 0 | 0 | 0 | - | -
CC(C)(C)n1nnnc1C(c1cc2ccccc2o1)N(CCC#N)Cc1ccccc1 (stereo unspecified) | - | - | 0 | - | 0 | - | - | -
O=C(Cc1cccs1)N(Cc1ccco1)C1(C(=O)NC2CCCC2)CCCCC1 | 0 | 46 | 0 | 0 | 0 | 0 | 53 | 45
O=C(COc1ccc(Br)cc1)N(Cc1ccco1)C1CCS(=O)(=O)C1 (stereo unspecified) | 0 | 0 | 0 | 0 | 0 | 0 | - | -
O=C(CNCc1ccccc1Cl)Nc1cc(S(=O)(=O)N2CCOCC2)ccc1Cl | 0 | - | 0 | 0 | 0 | 0 | - | -
CN(C)c1ccc(/C=C(\C#N)C(=O)Nc2nc3c(s2)CCN(Cc2ccccc2)C3)cc1 | 0 | 26.0 | 0 | 0 | 0 | 0 | 33.3 | 31.2
CC(NCCCOc1cccc2ccccc12)c1ccccc1 (stereo unspecified) | 0 | 25 | 0 | 0 | 45 | 0 | 57 | 50
COc1ccc(NC(=O)C2=Cc3ccccc3OC2)cc1 | 0 | 0 | 0 | 0 | 0 | 0 | - | -
Cc1ccc(Cc2nc(-c3ccncc3)no2)cc1 | 0 | 23.5 | 0 | 0 | 0 | 0 | 0 | 28.3
CCn1cc(C(=O)NCCCOC(C)C)c(=O)c2cc(S(=O)(=O)N3CCOCC3)ccc21 | 0 | 0 | 0 | 0 | 0 | 0 | - | -
Cc1cc(OCCCC(=O)Nc2cccc(-n3cnnn3)c2)ccc1Cl | 0 | 29 | 60 | 0 | 0 | 0 | 48 | 82
COC1C(O)C(O)C(O)C(O)C1O (stereo unspecified) | - | - | 0 | - | 0 | - | - | -
SMILES | OX1R antag-1 | GPR7 antagonist | TAAR1 antag | OX1R antag-2 | TAAR1 agonist | CHO parental Ca | GPR7 antag cf | MCHR1 antagonist
COc1ccc([C@H]2CC(=O)C=C(c3cc4ccccc4c4ccccc34)C2)cc1 | 0 | - | 0 | 0 | 0 | 0 | - | -
CCOC(=O)C1(CCOc2ccccc2)CCN(Cc2ccc(OC)c(COC)c2)CC1 | 0 | 36 | 0 | 0 | 0 | 0 | 36 | 52
O=C(C(=O)N1CCC(CNS(=O)(=O)c2ccc(C(F)(F)F)cc2)CC1)c1cc2ccccc2o1 | - | - | 0 | - | 0 | - | - | -
COc1cccc(NC(=O)/C=C/c2ccco2)c1 | 0 | 0 | 0 | 0 | 0 | 0 | - | -
CN(c1ccc(-c2csc(NC(=O)CCCc3nc4ccccc4c(=O)[nH]3)n2)cc1)S(C)(=O)=O | - | - | 0 | - | 0 | - | - | -
c1ccc(OCCSc2nnnn2-c2ccccc2)cc1 | 0 | 31 | 0 | 0 | 0 | 0 | 0 | 35
O=C(c1cnccn1)N(Cc1ccco1)C1(C(=O)NC2CCCCC2)CCCCC1 | 0 | 31 | 0 | 0 | 0 | 0 | 0 | 0
C/C(CC(=O)Nc1ccc(N(C)C)cc1)=N\NC(=O)c1ccc([N+](=O)[O-])cc1 | - | 26.9 | 0 | - | 0 | - | 0 | 0
O=C(Nc1ccc(Cl)c(C(F)(F)F)c1)NC1CC2CCCC(C1)N2Cc1ccccc1 (stereo unspecified) | 0 | 27 | 0 | 0 | 0 | 37 | 45 | 87
CC1(Cc2cc(Cl)ccc2C(F)(F)F)C(=O)Nc2c(Cl)cccc21 (stereo unspecified) | - | - | 0 | - | 0 | - | - | -
CC(C)c1cc(N2CCN(C(=O)c3ccco3)CC2)n2c(nc3ccccc32)c1C#N | 0 | 25.3 | 0 | 0 | 0 | 0 | 0 | 0
CC(C)CCCN1C(Nc2ccccc2)=NC[C@@H]1Cc1ccccc1 | 0 | 36 | - | 0 | - | 0 | 31 | 24
CC1CN(c2ccc([N+](=O)[O-])c(NCCOc3ccc(Cl)cc3)c2)CC(C)N1 (stereo unspecified) | - | 38 | 0 | - | 0 | - | 62 | 69
CCCCc1ccc(-c2ccc(Br)cc2)nc1 | 0 | 29.8 | 0 | 0 | 0 | 0 | 0 | 0
Cc1cccc(NC(=O)CN2C(=O)S/C(=C\c3ccc(O)c([N+](=O)[O-])c3)C2=O)c1 | 0 | 0 | 0 | 0 | 0 | 0 | - | -
CCn1c2ccccc2c2cc(CN3CCN(S(C)(=O)=O)CC3)ccc21 | 0 | 0 | 0 | 0 | 0 | 0 | - | -

Screens: PubChem BioAssay, The Scripps Research Institute Molecular Screening Center
